Screening data: PubChem BioAssay, several laboratories
Sampled rows, rich in hits. Any-hit rate of the full collection: about 2.3%.
Rpn11 block: Rpn11 (PSMD14) deubiquitinase inhibitors, primary screen, biochemical, fluorescence polarization, uHTS | human 26S proteasome, Ub4-pepOG fluorescence polarization; 20S core pre-blocked with epoxomicin | inhibition, % at 20 µM | 0.59% of 360,000 active;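 active = inhibition at 20 µM, scaled to each plate's controls, above about 33%, limit read from the data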
HNF4A DNA FP: change in binding of human HNF4A to DNA, primary screen, biochemical, fluorescence polarization, FITC-DNA | Hepatocyte nuclear factor 4-alpha (Homo sapiens), P41235 | 1 h | activity change, % at 10 µM | 0.3% of 360,000 active; in the data active = activity change above about 30%, passing the limit was not always enough
Target sequence (P41235 whole entry, looked up): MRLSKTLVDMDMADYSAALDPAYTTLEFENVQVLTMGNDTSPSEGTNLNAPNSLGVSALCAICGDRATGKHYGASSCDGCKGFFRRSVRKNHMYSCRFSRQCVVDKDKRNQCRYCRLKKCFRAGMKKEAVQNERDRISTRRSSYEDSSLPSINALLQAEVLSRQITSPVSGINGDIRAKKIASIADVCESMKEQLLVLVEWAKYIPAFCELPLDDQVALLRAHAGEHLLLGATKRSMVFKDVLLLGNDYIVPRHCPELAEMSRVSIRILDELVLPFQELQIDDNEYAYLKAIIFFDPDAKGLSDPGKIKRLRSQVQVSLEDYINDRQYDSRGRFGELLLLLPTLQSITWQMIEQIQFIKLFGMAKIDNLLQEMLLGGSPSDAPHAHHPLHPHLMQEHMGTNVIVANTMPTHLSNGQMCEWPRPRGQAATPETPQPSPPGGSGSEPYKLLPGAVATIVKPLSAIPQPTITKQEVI
Myeloid diff MLP: induction of myeloid progenitor differentiation, primary screen, cell-based, flow cytometry, MLPCN library. ER-HoxA9 myeloid progenitors, lysozyme-GFP differentiation. calls only at 10 µM. 1% of 360,000 active;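 active = normalized GFP-positive differentiation at or above the plate's own cutoff, the solvent-only control mean plus 3 SD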;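 note: cells exposed to compound for four days before flow analysis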
TPT1 inhibitor: Candida albicans TPT1 enzyme inhibitors, primary screen, biochemical, fluorescence polarization. tRNA 2'-phosphotransferase TPT1 (Candida albicans SC5314). recombinant caTPT1, FP RNA substrate dephosphorylation. inhibition, % at 5 µM. 0.81% of 300,000 active. AID 1962, 2009;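 active = inhibition above the mean of all tested compounds plus 3 SD, set per screening campaign, cut at about 24% in these data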
CSN deneddyl inh: inhibitors of CSN-mediated cullin deneddylation, primary screen, biochemical, fluorescence polarization, uHTS | 0.38% of 360,000 active | COP9 signalosome complex subunit 5 (Homo sapiens), Q92905 | Purified CSN, SCF-Nedd8-OG deneddylation | AID 651999, 2013 | inhibition, % at 12.5 µM;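 active = pattern-corrected inhibition above about 35%, with an unprinted fluorescence ratio check between 0.5 and 1.5, limit read from the data, passing the limit was not always enough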
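Assay system: purified human Csn5 enzyme expressed in HEK293T cells; measure: % inhibition; also added: SCFSkp2-Nedd8OG substrate at 10 nM final; technique: fluorescence polarization; times: reaction 90 min, room temperature; medium: Tris buffer pH 7.5, NaCl, DTT, Tween-20, trehalose, ovalbumin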
Myeloid diff: inducers of myeloid progenitor differentiation, confirmation, cell-based, GFP/Mac1 flow cytometry, cherry pick 01; shares compounds with Myeloid diff MLP; ER-HoxA9 myeloid progenitors, GFP/Mac1 double-positive flow; calls only; 2% of 2,300 active;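 active = share of green or green-and-red cells above 9 and 9% in run 1 or 4 and 3% in run 2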
GFP autofluor: compound fluorescence in myeloid differentiation counter-screen; shares compounds with Myeloid diff MLP; ER-HoxA9 myeloid progenitors, no estrogen, GFP autofluorescence flow cytometry; vehicle wells 0%, positive control 100%; fluorescence response, % (test concentration not listed); 7.4% of 2,300 active; AID 651707;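 active = over 5% cells positive for green fluorescent reporter, or over 2% positive for both it and APC stain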
Of the large screens only hits and unclear results are named; the others gave an inactive call (follow-up assays come after a bar, where shown).

COc1cccc(C(NC(C)=O)c2nc(-c3cccc(O)c3)cs2)c1 (stereo not drawn)	none (no result: TPT1 inhibitor)
Cc1ccc(NC(=O)CN2C(=O)S/C(=C/c3ccc(-c4cccc(C(=O)O)c4)o3)C2=O)cc1	none (not shown: Rpn11 block, TPT1 inhibitor)
CCC(=O)N1CCC(C)(C(=O)NCc2ccc(F)cc2)C1 (stereo not drawn)	none (no result: TPT1 inhibitor)
Cc1cc(C)nc(/N=C(\N)Nc2ccccc2-c2ccccc2)n1	Myeloid diff MLP active | Myeloid diff inactive | GFP autofluor inactive
CC(C)C[C@H]1CNC(=S)N1CC1CCCN1C[C@H](Cc1ccc(O)cc1)N1C[C@H](Cc2ccccc2)N(CC2CCCCC2)C1=S (stereo partly drawn)	none (no result: TPT1 inhibitor)
O=C(CSc1nc2c([nH]c3ccccc32)c(=O)n1-c1ccccc1)N1CCOCC1	none
CCOc1ccc(CN2C(=O)c3ccccc3C2=O)cc1C(=O)NC1CC(C)(C)NC(C)(C)C1	none (no result: TPT1 inhibitor) | Myeloid diff inactive | GFP autofluor 98
CSCCC(C(=O)NCc1ccccc1)n1c(C2CCN(C(C)=O)CC2)nc2ccccc21 (stereo not drawn)	none (no result: Rpn11 block, TPT1 inhibitor)
CCCCN1C(=O)C(CC(=O)NCc2ccco2)CC(C(=O)N(CC)CC)=C1C (stereo not drawn)	none (no result: TPT1 inhibitor)
O=C(Cc1cccc(NC(=O)C2CCN(C(=O)C3CCC3)CC2)c1)Nc1cccc(C(=O)N2CCCC2)c1	none (no result: TPT1 inhibitor) | Myeloid diff inactive | GFP autofluor inactive
COc1ccc(NC(=O)C2CCC(=O)N2)cc1 (stereo not drawn)	none | Myeloid diff inactive | GFP autofluor inactive
Cc1cccc(Cn2ncc(Cl)c(Cl)c2=O)c1	none | Myeloid diff inactive | GFP autofluor inactive
O=C(CN1CCCCCC1)Nc1ccccc1F	Myeloid diff MLP active | Myeloid diff inactive | GFP autofluor inactive
Cc1cc(C)nc(NC(=O)/C=C/c2ccccc2Cl)c1	none
O=C(COC(=O)c1c2c(nc3ccccc13)/C(=C/c1ccco1)CC2)NC1CCCC1	none (no result: TPT1 inhibitor)
Cn1c(C(=O)NCCCN2CCN(c3ccc(F)cc3)CC2)cc2c(=O)n(C)c3ccccc3c21	Myeloid diff MLP inconclusive (no result: TPT1 inhibitor)
COc1ccc(CNC(=O)CCC(=O)c2ccc(C)cc2)cc1OC	none
O=C1c2ccc([N+](=O)[O-])cc2C(=O)N1Cc1cccnc1	none
COc1c(C=O)cc2c3c1CCCN3CCC2	none
Cc1cc(NC(=O)CSc2nc(C3CC3)nc3sc(C)c(C)c23)no1	none | Myeloid diff inactive | GFP autofluor 2.7
CCN(c1ccccc1)S(=O)(=O)c1ccc(OC)c(NC(=O)c2cc(F)c(F)c(F)c2F)c1	none (no result: TPT1 inhibitor)
COc1ccccc1CC1(C)NC(=O)N(CC(=O)N2CCc3ccccc3C2)C1=O (stereo not drawn)	none | Myeloid diff inactive | GFP autofluor inactive
Cc1noc(C)c1C(=O)OCC(=O)/C=C1/N(C)c2ccccc2C1(C)C	none (no result: TPT1 inhibitor)
CC1CN(C(=O)CN2C(=O)NC3(CCCCCCC3)C2=O)CC(C)O1 (stereo not drawn)	Myeloid diff MLP active | Myeloid diff inactive | GFP autofluor inactive
CC(C)N1C(=O)S/C(=C/c2ccc(Sc3nc4ccccc4[nH]3)o2)C1=O	HNF4A DNA FP 88 | Myeloid diff inactive | GFP autofluor inactive
O=C(Nc1ccc(Cl)cc1F)C1CC1	none
C=C(c1cn(C(C)=O)c2ccccc12)c1cn(C(C)=O)c2ccccc12	none (no result: TPT1 inhibitor) | Myeloid diff inactive | GFP autofluor inactive
CCCC(=O)C1=C(O)C(C(=O)OC)C(C)(C)CC1=NCc1ccccc1 (stereo not drawn)	none
O=C(NCc1ccccc1)C12CN(Cc3ccccc3)CC1C(c1cccc([N+](=O)[O-])c1)=NO2 (stereo not drawn)	none | Myeloid diff inactive | GFP autofluor inactive
CN(C(=O)c1cccc(C#CC(C)(C)O)c1)C1CCCN(Cc2ccccc2F)C1 (stereo not drawn)	none
Cc1c(Cl)cccc1N=Cc1ccc([N+](=O)[O-])s1	none | Myeloid diff inactive | GFP autofluor inactive
COc1ccc2[nH]c3c(c2c1)CCNC3(C)CCc1ccc(Cl)nc1 (stereo not drawn)	none
NC(N)=NC(=O)c1nc(Cl)c(N)nc1N	none | Myeloid diff inactive | GFP autofluor inactive
CCOC(=O)c1oc2ccc(CNC3CCCCC3)c(Cl)c2c1C	Myeloid diff MLP active | Myeloid diff inactive | GFP autofluor inactive
Cc1cccc(N(C(=O)CNC(=O)c2cccs2)C(C(=O)NC2CCCC2)c2cccnc2)c1 (stereo not drawn)	none | Myeloid diff inactive | GFP autofluor inactive
Cc1csc(=O)n1CC(=O)OCC(=O)NNC(=O)c1ccc([N+](=O)[O-])cc1	Myeloid diff MLP active | Myeloid diff inactive | GFP autofluor inactive
Nn1c(SCC(=O)Nc2ccc(F)cc2F)nnc1C1CCCCC1	none
Cc1cccc(C(=O)NC(C(=O)Nc2cccc(S(=O)(=O)N3CCCC3)c2)C(C)C)c1 (stereo not drawn)	none (no result: TPT1 inhibitor)
COc1cccc2c1OC[C@@H](CO)[C@H]2N(C)C(=O)Nc1ccc(Cl)cc1Cl	none | Myeloid diff inactive | GFP autofluor inactive
COc1cccc(CN(C)CC(=O)Nc2ccccc2C(C)C)c1	none
COc1ccc(C(C)=O)cc1Cn1c(C)c(C(=O)NCCC#N)sc1=O	none (no result: TPT1 inhibitor)
COc1cccc(CNS(=O)(=O)c2ccccc2Br)c1OC	none (no result: TPT1 inhibitor) | Myeloid diff inactive | GFP autofluor inactive
Cc1ccc(S(=O)(=O)NCC(=O)N2CCN(S(=O)(=O)c3ccc(Cl)cc3)CC2)cc1C	none
CCn1c(=NC(=O)CS(=O)(=O)c2ccc(C)cc2)sc2cccc(OC)c21	none | Myeloid diff inactive | GFP autofluor inactive
COc1ccc(S(=O)(=O)N2CCCN(Cc3cccc(F)c3)CC2)cc1	none | Myeloid diff inactive | GFP autofluor inactive
Cc1cccc(C)c1NC(=O)Nc1cccs1	none | Myeloid diff inactive | GFP autofluor inactive
COc1ccc(CNC2C[C@H]3CCCC(=O)N4CC[C@@H](C2)[C@@H]34)cc1 (stereo partly drawn)	none (no result: TPT1 inhibitor)
COc1ccc(C2C(Oc3ccccc3C)C(=O)N2Cc2ccc(F)cc2)cc1OC (stereo not drawn)	none | Myeloid diff inactive | GFP autofluor inactive
Cc1cc(NCCCN(C)C)n2c(nc3ccccc32)c1C#N	none
O=[N+]([O-])c1cc([N+](=O)[O-])c(Oc2cccc(Cl)c2Cl)cc1NN1CCCCC1	none
COc1cccc2sc(=NC(=O)CS(=O)(=O)c3ccc(Cl)cc3)n(C)c12	Myeloid diff MLP active | Myeloid diff inactive | GFP autofluor inactive
